# Test results from ChEMBL document CHEMBL5137066, “Discovery of BLU-945, a Reversible, Potent, and Wild-Type-Sparing Next-Generation EGFR Mutant Inhibitor for Treatment-Resistant Non-Small-Cell Lung Cancer” (J Med Chem, 2022).
# The source made the active and inactive calls. The rule behind the calls is not given here.
# Legend:
# [1] = Plasma protein binding in cynomolgus monkey assessed as unbound fraction by ultracentrifugation method; type: ADME, cell-free, Macaca fascicularis
# In short: (§1)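 Plasma protein binding determined by ultracentrifugation, reported as the unbound fraction.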
# [2] = Volume of distribution at steady state in Sprague-Dawley rat at 1 mg/kg, iv; type: ADME, organism-based; details: in vivo, read-out: Vdss
# [3] = Apparent permeability across apical to basolateral side in MDCK-MDR1 cells; type: ADME, cell-based, Canis lupus familiaris; details: dog
# [4] = Half life in Sprague-Dawley rat at 1 mg/kg, iv; type: ADME, organism-based; details: in vivo
# In short: (§2)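 Sprague–Dawley rats (n = 3), single IV bolus of 1 mg/kg in 10% DMSO, 10% solutol, 80% of a 20% HP-β-CD solution (in water or in saline, depending on compound). Clearance is plasma clearance after the IV bolus.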
# [5] = Intrinsic clearance in human liver microsomes in presence of NADPH; type: ADME, Microsome
# In short: (§3)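 Intrinsic clearance measured in isolated liver microsomes of each species with NADPH, expressed in μL/min/mg.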
# [6] = Intrinsic clearance in cynomolgus monkey liver microsomes in presence of NADPH; type: ADME, Macaca fascicularis, Microsome; in short: as §3
# [7] = Lipophilicity, logD of compound at pH 7.4; type: physicochemical; details: buffer
# [8] = Intrinsic clearance in human hepatocytes assessed per million cells; type: ADME, cell-based, Hepatocyte
# In short: (§4)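 Intrinsic clearance measured in isolated hepatocytes of each species, expressed in μL/min/million cells.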
# [9] = Clearance in cynomolgus monkey at 0.5 mg/kg,iv; type: ADME, organism-based, Macaca fascicularis; details: in vivo
# In short: (§5)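 Cynomolgus monkeys given a single IV bolus of 0.5 mg/kg in 5% DMSO + 5% kolliphor HS 15 + 90% saline. Clearance is plasma clearance after the bolus.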
# [10] = Half life in cynomolgus monkey at 0.5 mg/kg, iv; type: ADME, organism-based, Macaca fascicularis; details: in vivo; in short: as §5
# NCI-H1975 [11] = test: Antitumor activity against human NCI-H1975 cells xenografted in BALB/c mouse assessed as reduction in tumor volume at 30 mg/kg, po bid administered via oral gavage for 14 days; type: functional, organism-based; details: time 14.0 day
# In short: (§6)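 Female BALB/c nude mice, 6–8 weeks old, inoculated s.c. in right flank with 5 × 10^6 NCI-H1975 cells in PBS:Matrigel 1:1. Randomized and dosed by oral gavage BID once mean tumor volume reached ~155 mm3. Tumor size and body weight measured every second day. Volume = 0.5ab2 (a, b long and short diameters). Plasma taken 2, 6, 12 h after the last dose for LC-MS/MS.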
# NCI-H1975 [12] = test: Antitumor activity against human NCI-H1975 cells xenografted in BALB/c mouse assessed as reduction in tumor volume at 100 mg/kg , po bid administered via oral gavage for 14 days; type: functional, organism-based; details: time 14.0 day; in short: as §6
# [13] = Toxicity in BALB/c nude mouse xenografted with human NCI-H1975 cells assessed as effect on body weight at 30 mg/kg, po bid administered via oral gavage for 14 days; type: organism-based; details: in vivo, 336 h, time 14 day; in short: as §6
# [14] = Toxicity in BALB/c nude mouse xenografted with human NCI-H1975 cells assessed as effect on body weight at 100 mg/kg , po bid administered via oral gavage for 14 days; type: organism-based; details: in vivo, 336 h, time 14 day; in short: as §6
# [15] = Toxicity in BALB/c nude mouse xenografted with human NCI-H1975 cells assessed as effect on body weight at 25 mg/kg , po qd administered via oral gavage for 14 days; type: organism-based; details: in vivo, 336 h, time 14 day
# In short: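 Female BALB/c nude mice, 6–8 weeks old, bearing s.c. right-flank NCI-H1975 xenografts (5 × 10^6 cells in PBS:Matrigel 1:1). Once-daily oral gavage began at mean tumor volume ~155 mm3. Body weight and tumor size recorded every second day.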
# [16] = Thermodynamic solubility of the compound at pH 1.5; type: physicochemical; details: buffer
# [17] = Thermodynamic solubility of the compound at pH 6.5; type: physicochemical; details: buffer
# [18] = Plasma protein binding in human assessed as unbound fraction by ultracentrifugation method; type: ADME, cell-free; in short: as §1
# [19] = Plasma protein binding in rat assessed as unbound fraction by ultracentrifugation method; type: ADME, cell-free; in short: as §1
# [20] = Plasma protein binding in dog assessed as unbound fraction by ultracentrifugation method; type: ADME, cell-free, Canis lupus familiaris; in short: as §1
# [21] = Plasma clearance in Sprague-Dawley rat at 1 mg/kg, iv; type: ADME, organism-based; in short: as §2
# [22] = Oral bioavailability in Sprague-Dawley rat at […]; type: ADME, organism-based; details: in vivo, dose 2.5 mg/kg
# [23] = Plasma clearance in cynomolgus monkey at 0.5 mg/kg, iv; type: ADME, organism-based, Macaca fascicularis; in short: as §5
# [24] = Volume of distribution at steady state in cynomolgus monkey at 0.5 mg/kg, iv; type: ADME, organism-based, Macaca fascicularis; details: in vivo, read-out: Vdss
# [25] = Oral bioavailability in cynomolgus monkey at […], iv; type: ADME, organism-based, Macaca fascicularis; details: in vivo, dose 2.5 mg/kg
# [26] = Plasma clearance in beagle dog at 0.5 mg/kg, iv; type: ADME, organism-based, Canis lupus familiaris
# In short: (§7)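 Beagle dogs, single IV dose of 0.5 mg/kg in 5% DMSO + 5% kolliphor HS 15 + 90% saline. Clearance is plasma clearance.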
# [27] = Half life in beagle dog at 0.5 mg/kg, iv; type: ADME, organism-based, Canis lupus familiaris; details: in vivo; in short: as §7
# [28] = Volume of distribution at steady state in Beagle dog at 0.5 mg/kg, iv; type: ADME, organism-based, Canis lupus familiaris; details: in vivo, read-out: Vdss
# [29] = Oral bioavailability in Beagle dog at […], iv; type: ADME, organism-based, Canis lupus familiaris; details: in vivo, dose 2.5 mg/kg
# [30] = tested on: Ba/F3 EGFR-T790M/C797S/L858R; test: Antitumor activity against mouse Ba/F3 EGFR-T790M/C797S/L858R cells implanted in NOD SCID mouse assessed as reduction in tumor volume at 100 mg/kg, po bid administered via oral gavage for 14 days; type: functional, organism-based; details: time 14.0 day
# [31] = tested on: Ba/F3 EGFR-Del19/T790M/C797S; test: Antitumor activity against osimertinib-resistant mouse Ba/F3 EGFR-Del19/T790M/C797S cells implanted in NOD SCID mouse assessed as reduction in tumor volume at 100 mg/kg , po bid administered via oral gavage for 14 days; type: functional, organism-based; details: time 14.0 day
# NSCLC = type: functional, organism-based; details: Homo sapiens, dose 75-100 mg/kg, route po, time 56.0 day
# [32] = Clearance in Sprague-Dawley rat at 1 mg/kg, iv; type: ADME, organism-based; details: in vivo; in short: as §2
# [33] = Oral bioavailability in Sprague-Dawley rat at 5 mg/kg; type: ADME, organism-based; details: in vivo
# In short: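 Sprague–Dawley rats (n = 3) received 1 mg/kg IV and 5 mg/kg PO. IV vehicle was 10% DMSO/10% solutol/80% (20% HP-β-CD). PO vehicle was a suspension in 20% solutol in 0.5% MC in water, or a solution matching the IV vehicle, depending on compound.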
# [34] = Intrinsic clearance in rat liver microsomes in presence of NADPH; type: ADME, Microsome; in short: as §3
# [35] = Intrinsic clearance in dog liver microsomes in presence of NADPH; type: ADME, Canis lupus familiaris, Microsome; in short: as §3
# [36] = Intrinsic clearance in rat hepatocytes assessed per million cells; type: ADME, cell-based, Hepatocyte; in short: as §4
# [37] = Intrinsic clearance in dog hepatocytes assessed per million cells; type: ADME, cell-based, Canis lupus familiaris, Hepatocyte; in short: as §4
smiles,measurement,setting,value
CO[C@@H]1CCN(c2nccc(Nc3cc4c(C(C)C)ccc(N5C[C@H](CS(C)(=O)=O)[C@H]5C)c4cn3)n2)C[C@@H]1F [TIGOZERTINIB],Fu,[1],3.5%
same,Vd,[2],2.3 L/kg
same,Papp,[3],8 10^-6 cm/s
same,half-life,[4],1.3 h
same,CLH,[5],89 µL/min/mg
same,CLH,[6],109 µL/min/mg
same,logD,[7],3.8
same,CLH,[8],23 µL/min
same,clearance,[9],4.9 mL/min/kg
same,half-life,[10],3.5 h
same,Activity,NCI-H1975 [11],Active
same,Activity,NCI-H1975 [12],Active
same,Activity,[13],Non-Toxic
same,Activity,[14],Non-Toxic
same,Activity,[15],Non-Toxic
same,Therm_solubility,[16],11000 µg/mL
same,Therm_solubility,[17],10 µg/mL
same,Fu,[18],1.1%
same,Fu,[19],0.9%
same,Fu,[20],1.4%
same,clearance,[21],32.4 mL/min/kg
same,F,[22],48%
same,clearance,[23],4.9 mL/min/kg
same,Vd,[24],1.6 L/kg
same,F,[25],33%
same,clearance,[26],13.7 mL/min/kg
same,half-life,[27],4.9 h
same,Vd,[28],3.9 L/kg
same,F,[29],49%
same,Activity,[30],Active
same,Activity,[31],Active
same,Activity,NSCLC,Active
CC(C)c1ccc(N2C[C@H](CS(C)(=O)=O)[C@H]2C)c2cnc(Nc3ccnc(N4CC[C@@H](O)[C@@](C)(F)C4)n3)cc12,Papp,[3],9 10^-6 cm/s
same,clearance,[32],25 mL/min/kg
same,half-life,[4],1.3 h
same,F,[33],50%
same,CLH,[5],7.2 µL/min/mg
same,CLH,[34],43 µL/min/mg
same,CLH,[35],20 µL/min/mg
same,CLH,[6],55 µL/min/mg
same,CLH,[8],41 µL/min
same,CLH,[36],33 µL/min
same,CLH,[37],21 µL/min
same,clearance,[9],31.8 mL/min/kg
same,half-life,[10],2.9 h
